Measurements reported in ChEMBL document CHEMBL1141859, “Synthesis and antimicrobial activity of 5-hydroxymethyl- 8-methyl-2-(N-arylimino)-pyrano[2,3-c]pyridine-3-(N-aryl)-carboxamides” (2005).
≈ marks a conversion by molar mass, not a printed value.

How the values were obtained:
Format in all cases: functional
Proteus vulgaris = test: Antibacterial activity against Proteus vulgaris
Outline: (§1)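 Twofold serial broth dilution in tubes, triplicate. Ten tubes of seeded broth (2 mL each); compound added as a 1 mg/mL DMF solution to the first tube, then serially transferred. Bacteria inoculated at 2×10^5 cfu/mL and incubated at 37 °C for 18–24 h. MIC (µg/mL) read visually. DMF solvent, positive growth and standard drug controls run alongside.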

Escherichia coli = test: Antibacterial activity against Escherichia coli; outline: as §1
Candida albicans = test: Antifungal activity against Candida albicans
Outline: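 For Candida albicans: broth double-dilution in tubes, run in triplicate. Compound added as a 1 mg/mL DMF solution to the first of ten seeded-broth tubes (2 mL), then serially diluted by transfer. Fungal inoculum 5×10^5 cfu/mL; incubation at 30 °C for 48 h. MIC (µg/mL) by visual reading. Controls were DMF solvent, positive growth and standard drug.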

Staphylococcus aureus = test: Antibacterial activity against Staphylococcus aureus; outline: as §1
Pseudomonas aeruginosa = test: Antibacterial activity against Pseudomonas aeruginosa; outline: as §1

SMILES | MIC (Proteus vulgaris) | MIC (Escherichia coli) | MIC (Candida albicans) | MIC (Staphylococcus aureus) | MIC (Pseudomonas aeruginosa)
COc1ccc(NC(=O)c2cc3c(CO)cnc(C)c3o/c2=N\c2ccc(Cl)c(Cl)c2)c(OC)c1 | 50 µg/mL (≈ 97.2 µM) | 50 µg/mL (≈ 97.2 µM) | 50 µg/mL (≈ 97.2 µM) | 50 µg/mL (≈ 97.2 µM) | 50 µg/mL (≈ 97.2 µM)
CCOc1ccc(/N=c2\oc3c(C)ncc(CO)c3cc2C(=O)Nc2cccc(C)c2)cc1 | 50 µg/mL (≈ 113 µM) | 50 µg/mL (≈ 113 µM) | 50 µg/mL (≈ 113 µM) | 50 µg/mL (≈ 113 µM) | 25 µg/mL (≈ 56.4 µM)
COc1ccc(NC(=O)c2cc3c(CO)cnc(C)c3o/c2=N\c2ccc(OC)c(OC)c2)c(OC)c1 | 50 µg/mL (≈ 98.9 µM) | 50 µg/mL (≈ 98.9 µM) | 50 µg/mL (≈ 98.9 µM) | 25 µg/mL (≈ 49.5 µM) | 50 µg/mL (≈ 98.9 µM)
Cc1ccc(NC(=O)c2cc3c(CO)cnc(C)c3o/c2=N\c2ccc(Br)cc2)cc1 | 50 µg/mL (≈ 105 µM) | 50 µg/mL (≈ 105 µM) | 25 µg/mL (≈ 52.3 µM) | 25 µg/mL (≈ 52.3 µM) | 50 µg/mL (≈ 105 µM)
Cc1ccc(NC(=O)c2cc3c(CO)cnc(C)c3o/c2=N\c2cccc(Cl)c2)cc1 | 50 µg/mL (≈ 115 µM) | 50 µg/mL (≈ 115 µM) | 25 µg/mL (≈ 57.6 µM) | 50 µg/mL (≈ 115 µM) | 50 µg/mL (≈ 115 µM)
COc1ccc(/N=c2\oc3c(C)ncc(CO)c3cc2C(=O)Nc2cccc(C)c2)cc1OC | 100 µg/mL (≈ 218 µM) | 50 µg/mL (≈ 109 µM) | 50 µg/mL (≈ 109 µM) | 50 µg/mL (≈ 109 µM) | 100 µg/mL (≈ 218 µM)
Cc1ccc(/N=c2\oc3c(C)ncc(CO)c3cc2C(=O)Nc2cccc(C)c2)cc1 | 50 µg/mL (≈ 121 µM) | 50 µg/mL (≈ 121 µM) | 50 µg/mL (≈ 121 µM) | 50 µg/mL (≈ 121 µM) | 50 µg/mL (≈ 121 µM)
COc1cccc(/N=c2\oc3c(C)ncc(CO)c3cc2C(=O)Nc2ccc(C)cc2)c1 | 100 µg/mL (≈ 233 µM) | 25 µg/mL (≈ 58.2 µM) | 50 µg/mL (≈ 116 µM) | 50 µg/mL (≈ 116 µM) | 50 µg/mL (≈ 116 µM)
Cc1ccc(NC(=O)c2cc3c(CO)cnc(C)c3o/c2=N\c2ccccc2I)cc1 | 100 µg/mL (≈ 190 µM) | 50 µg/mL (≈ 95.2 µM) | 50 µg/mL (≈ 95.2 µM) | 25 µg/mL (≈ 47.6 µM) | 50 µg/mL (≈ 95.2 µM)
Cc1cccc(NC(=O)c2cc3c(CO)cnc(C)c3o/c2=N\c2ccc(C)c(C)c2)c1 | 50 µg/mL (≈ 117 µM) | 25 µg/mL (≈ 58.5 µM) | 12.5 µg/mL (≈ 29.2 µM) | 50 µg/mL (≈ 117 µM) | 12.5 µg/mL (≈ 29.2 µM)
CCOC(=O)c1ccc(/N=c2\oc3c(C)ncc(CO)c3cc2C(=O)Nc2ccccc2)cc1 | 50 µg/mL (≈ 109 µM) | 50 µg/mL (≈ 109 µM) | 50 µg/mL (≈ 109 µM) | 50 µg/mL (≈ 109 µM) | 50 µg/mL (≈ 109 µM)
Cc1cccc(NC(=O)c2cc3c(CO)cnc(C)c3o/c2=N\c2cccc(Cl)c2)c1 | 100 µg/mL (≈ 230 µM) | 50 µg/mL (≈ 115 µM) | 50 µg/mL (≈ 115 µM) | 100 µg/mL (≈ 230 µM) | 50 µg/mL (≈ 115 µM)
CCc1ccccc1/N=c1\oc2c(C)ncc(CO)c2cc1C(=O)Nc1ccc(C)cc1 | 50 µg/mL (≈ 117 µM) | 50 µg/mL (≈ 117 µM) | 50 µg/mL (≈ 117 µM) | 50 µg/mL (≈ 117 µM) | 50 µg/mL (≈ 117 µM)
Cc1cccc(NC(=O)c2cc3c(CO)cnc(C)c3o/c2=N\c2ccccc2)c1 | 50 µg/mL (≈ 125 µM) | 50 µg/mL (≈ 125 µM) | 12.5 µg/mL (≈ 31.3 µM) | 100 µg/mL (≈ 250 µM) | 25 µg/mL (≈ 62.6 µM)
Cc1ccc2nc(-c3ccc(/N=c4\oc5c(C)ncc(CO)c5cc4C(=O)Nc4ccccc4)cc3)sc2c1 | 50 µg/mL (≈ 93.9 µM) | 25 µg/mL (≈ 46.9 µM) | 50 µg/mL (≈ 93.9 µM) | 100 µg/mL (≈ 188 µM) | 100 µg/mL (≈ 188 µM)
COc1ccccc1/N=c1\oc2c(C)ncc(CO)c2cc1C(=O)Nc1ccc(C)cc1 | 100 µg/mL (≈ 233 µM) | 50 µg/mL (≈ 116 µM) | 25 µg/mL (≈ 58.2 µM) | 100 µg/mL (≈ 233 µM) | 50 µg/mL (≈ 116 µM)
Cc1ccc(/N=c2\oc3c(C)ncc(CO)c3cc2C(=O)Nc2ccccc2C)cc1C | 50 µg/mL (≈ 117 µM) | 50 µg/mL (≈ 117 µM) | 100 µg/mL (≈ 234 µM) | 100 µg/mL (≈ 234 µM) | 25 µg/mL (≈ 58.5 µM)
Cc1ccc(NC(=O)c2cc3c(CO)cnc(C)c3o/c2=N\c2ccc(Oc3ccccc3)cc2)cc1 | 50 µg/mL (≈ 102 µM) | 50 µg/mL (≈ 102 µM) | 12.5 µg/mL (≈ 25.4 µM) | 50 µg/mL (≈ 102 µM) | 50 µg/mL (≈ 102 µM)

SMILES | MIC (Proteus vulgaris) | MIC (Escherichia coli) | MIC (Candida albicans) | MIC (Staphylococcus aureus) | MIC (Pseudomonas aeruginosa)
Cc1ncc(CO)c2cc(C(=O)Nc3ccccc3)/c(=N/c3ccccc3)oc12 | 50 µg/mL (≈ 130 µM) | 25 µg/mL (≈ 64.9 µM) | 50 µg/mL (≈ 130 µM) | 50 µg/mL (≈ 130 µM) | 50 µg/mL (≈ 130 µM)
COc1ccc(NC(=O)c2cc3c(CO)cnc(C)c3o/c2=N\c2ccc(Cl)c(Cl)c2)cc1 | 25 µg/mL (≈ 51.6 µM) | 25 µg/mL (≈ 51.6 µM) | 12.5 µg/mL (≈ 25.8 µM) | 12.5 µg/mL (≈ 25.8 µM) | 25 µg/mL (≈ 51.6 µM)
COc1cc(NC(=O)c2cc3c(CO)cnc(C)c3o/c2=N\c2ccc(C(N)=O)cc2)cc(OC)c1 | 50 µg/mL (≈ 102 µM) | 50 µg/mL (≈ 102 µM) | 25 µg/mL (≈ 51.2 µM) | 50 µg/mL (≈ 102 µM) | 50 µg/mL (≈ 102 µM)
Cc1ncc(CO)c2cc(C(=O)Nc3ccccc3)/c(=N/c3ccc(Oc4ccccc4)cc3)oc12 | 50 µg/mL (≈ 105 µM) | 25 µg/mL (≈ 52.4 µM) | 50 µg/mL (≈ 105 µM) | 50 µg/mL (≈ 105 µM) | 50 µg/mL (≈ 105 µM)
Cc1ncc(CO)c2cc(C(=O)Nc3ccccc3F)/c(=N/c3ccc(C(F)(F)F)cc3)oc12 | 100 µg/mL (≈ 212 µM) | 50 µg/mL (≈ 106 µM) | 25 µg/mL (≈ 53 µM) | 50 µg/mL (≈ 106 µM) | 50 µg/mL (≈ 106 µM)
CCc1ccc(NC(=O)c2cc3c(CO)cnc(C)c3o/c2=N\c2ccc3c(c2)OCO3)cc1 | 50 µg/mL (≈ 109 µM) | 50 µg/mL (≈ 109 µM) | 12.5 µg/mL (≈ 27.3 µM) | 100 µg/mL (≈ 219 µM) | 50 µg/mL (≈ 109 µM)
Cc1ncc(CO)c2cc(C(=O)Nc3ccccc3)/c(=N/c3ccc4c(c3)OCO4)oc12 | 50 µg/mL (≈ 116 µM) | 25 µg/mL (≈ 58.2 µM) | 50 µg/mL (≈ 116 µM) | 50 µg/mL (≈ 116 µM) | 50 µg/mL (≈ 116 µM)
Cc1cc(C)cc(/N=c2\oc3c(C)ncc(CO)c3cc2C(=O)Nc2ccccc2C)c1 | 100 µg/mL (≈ 234 µM) | 100 µg/mL (≈ 234 µM) | 100 µg/mL (≈ 234 µM) | 100 µg/mL (≈ 234 µM) | 50 µg/mL (≈ 117 µM)
CCc1cccc(/N=c2\oc3c(C)ncc(CO)c3cc2C(=O)Nc2ccccc2)c1 | 100 µg/mL (≈ 242 µM) | 100 µg/mL (≈ 242 µM) | 100 µg/mL (≈ 242 µM) | 100 µg/mL (≈ 242 µM) | 100 µg/mL (≈ 242 µM)
Cc1cccc(/N=c2\oc3c(C)ncc(CO)c3cc2C(=O)Nc2ccccc2C)c1 | 25 µg/mL (≈ 60.5 µM) | 50 µg/mL (≈ 121 µM) | 12.5 µg/mL (≈ 30.2 µM) | 100 µg/mL (≈ 242 µM) | 50 µg/mL (≈ 121 µM)
CCc1ccc(/N=c2\oc3c(C)ncc(CO)c3cc2C(=O)Nc2ccccc2)cc1 | 50 µg/mL (≈ 121 µM) | 50 µg/mL (≈ 121 µM) | 50 µg/mL (≈ 121 µM) | 50 µg/mL (≈ 121 µM) | 50 µg/mL (≈ 121 µM)
COc1cc(/N=c2\oc3c(C)ncc(CO)c3cc2C(=O)Nc2cccc(C)c2)cc(OC)c1 | 100 µg/mL (≈ 218 µM) | 100 µg/mL (≈ 218 µM) | 12.5 µg/mL (≈ 27.2 µM) | 25 µg/mL (≈ 54.4 µM) | 50 µg/mL (≈ 109 µM)
COc1ccc(/N=c2\oc3c(C)ncc(CO)c3cc2C(=O)Nc2cccc(C)c2)c(OC)c1 | 50 µg/mL (≈ 109 µM) | 50 µg/mL (≈ 109 µM) | 50 µg/mL (≈ 109 µM) | 50 µg/mL (≈ 109 µM) | 25 µg/mL (≈ 54.4 µM)
Cc1cccc(/N=c2\oc3c(C)ncc(CO)c3cc2C(=O)Nc2ccccc2)c1 | 100 µg/mL (≈ 250 µM) | 100 µg/mL (≈ 250 µM) | 100 µg/mL (≈ 250 µM) | 100 µg/mL (≈ 250 µM) | 100 µg/mL (≈ 250 µM)
Cc1ccc(NC(=O)c2cc3c(CO)cnc(C)c3o/c2=N\c2ccc(Cl)c(Cl)c2)cc1 | 50 µg/mL (≈ 107 µM) | 100 µg/mL (≈ 214 µM) | 25 µg/mL (≈ 53.4 µM) | 100 µg/mL (≈ 214 µM) | 50 µg/mL (≈ 107 µM)
COc1cc(/N=c2\oc3c(C)ncc(CO)c3cc2C(=O)Nc2ccccc2)cc(OC)c1 | 50 µg/mL (≈ 112 µM) | 50 µg/mL (≈ 112 µM) | 100 µg/mL (≈ 224 µM) | 50 µg/mL (≈ 112 µM) | 25 µg/mL (≈ 56.1 µM)
O=C(O)c1cn(C2CC2)c2cc(N3CCNCC3)c(F)cc2c1=O [CIPROFLOXACIN] | 12.5 µg/mL (≈ 37.7 µM) | 25 µg/mL (≈ 75.4 µM) | – | – | –
OC(Cn1cncn1)(Cn1cncn1)c1ccc(F)cc1F [FLUCONAZOLE] | – | – | 50 µg/mL (≈ 163 µM) | – | –
